Activity calls are given as the source filed them.
Columns and labels:
[1] = system: Rattus norvegicus; experiment: Antiarthritic activity in Wistar rat type-2 collagen-induced arthritis model assessed as reduction in joint tissue TNF-alpha level at 15 mg/kg, ig via gavage administered 10 consecutive days starting from day 20 post type-2 collagen injection by ELISA method; assay type: functional, organism-based
Procedure, shortened: (§1)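 CIA Wistar rats dosed by gavage daily for 10 d from day 20 post first CII injection. Trunk blood serum stored at −70 °C. Right hind paw joint tissue homogenized at 200 mg/mL in PBS with 50 U/mL aprotinin, then centrifuged at 3000 rpm for 20 min at 4 °C. IL-1β and TNF-α quantified by ELISA kits in serum and supernatant. n = 10; one-way ANOVA with SNK.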

[2] = system: Rattus norvegicus; experiment: Antiarthritic activity in Wistar rat type-2 collagen-induced arthritis model assessed as reduction in IL-1beta mRNA expression at 15 mg/kg, ig via gavage administered 10 consecutive days starting from day 20 post type-2 collagen injection by qPCR analysis; assay type: functional, organism-based
Procedure, shortened: (§2)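 Male Wistar rats (7 weeks old) given chicken CII (2 mg/mL in 0.1 M acetic acid) emulsified 1:1 in BCG/IFA adjuvant, two intradermal 0.3 mL injections 7 d apart. Gavage in saline daily for 10 d from day 20. Total RNA from ankle synovial tissue homogenate, reverse transcribed, qPCR in triplicate. Fold change vs blank control by 2−ΔΔCt.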

[3] = system: Rattus norvegicus; experiment: Antiarthritic activity in Wistar rat type-2 collagen-induced arthritis model assessed as reduction in serum anti-type-2 collagen IgG level at 0.6 mg/kg, ig via gavage administered 10 consecutive days starting from day 20 post type-2 collagen injection by ELISA method; assay type: functional, organism-based
Procedure, shortened: (§3)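 CIA Wistar rats (chicken CII in BCG/IFA emulsion, intradermal twice 7 d apart) gavaged daily for 10 d from day 20. Serum collected after treatment; anti-CII IgG quantified with a rat anti-CII antibody ELISA kit. n = 10 per group; one-way ANOVA with Student−Newman−Keuls.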

[4] = system: Rattus norvegicus; experiment: (§4) Antiarthritic activity in Lewis rat Freund's adjuvant-induced arthritis model assessed as change in spleen weight at 0.6 to 15 mg/kg, ig administered through gavage pretreated for 1 hr followed by adjuvant challenge subsequent treatment for 9 days measured alternate days up to 24 days post dose; assay type: functional, organism-based
Procedure, shortened: (§5)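 Female Lewis rats (8 weeks old, 120−140 g) given a single intradermal injection of 0.1 mL CFA (10 mg heat-killed M. tuberculosis per 1 mL paraffin oil) into the right hind paw. Oral gavage in sterile saline 1 h before induction, then daily for the next 9 d. Sacrifice by exsanguination under deep anesthesia 24 d after adjuvant. Spleen, liver and thymus weighed and corrected for body weight (g/100 g). n = 10; one-way ANOVA with Student−Newman−Keuls.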

[5] = system: Rattus norvegicus; experiment: Antiarthritic activity in Wistar rat type-2 collagen-induced arthritis model assessed as reduction in bone erosion at 0.6 to 15 mg/kg, ig via gavage administered 10 consecutive days starting from day 20 post type-2 collagen injection by X-ray method; assay type: functional, organism-based
Procedure, shortened: (§6)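 CIA in male Wistar rats (chicken CII emulsion, two intradermal injections 7 d apart); daily gavage for 10 d from day 20. After treatment, hind limbs X-rayed. Left hind paw joints fixed in 10% formalin, decalcified in 10% EDTA for 28 d at 4 °C, paraffin-embedded, sectioned at 5 μm, H&E-stained and examined by light microscopy at 100×.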

[6] = system: Rattus norvegicus; experiment: (§7) Antiarthritic activity in ig dosed Lewis rat Freund's adjuvant-induced arthritis model assessed as reduction in mechanical allodynia in ipsilateral hind paw administered through gavage pretreated for 1 hr followed by adjuvant challenge and subsequent treatment for 9 days measured alternate days up to 24 days post dose; assay type: functional, organism-based
Procedure, shortened: (§8)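 Lewis rats with CFA-induced arthritis (0.1 mL intradermal, right hind paw), gavaged 1 h before induction and daily for 9 d. Mechanical withdrawal threshold measured 1 h after dosing. Rats habituated 30 min in individual cubicles; von Frey filament applied upward to the centre of each hind paw until withdrawal, maximum 55 g. Repeated twice at 10 min intervals; ipsilateral and contralateral paws recorded separately. n = 10; two-way ANOVA.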

[7] = system: Rattus norvegicus; experiment: Antiarthritic activity in Lewis rat Freund's adjuvant-induced arthritis model assessed as change in thymus weight at 0.6 to 15 mg/kg, ig administered through gavage pretreated for 1 hr followed by adjuvant challenge subsequent treatment for 9 days measured alternate days up to 24 days post dose; assay type: functional, organism-based; procedure, shortened: as §5
[8] = system: Rattus norvegicus; experiment: Antiarthritic activity in Wistar rat type-2 collagen-induced arthritis model assessed as reduction in serum IL-1beta level at 3 to 15 mg/kg, ig via gavage administered 10 consecutive days starting from day 20 post type-2 collagen injection by ELISA method; assay type: functional, organism-based; procedure, shortened: as §1
[9] = system: Rattus norvegicus; experiment: Antiarthritic activity in Wistar rat type-2 collagen-induced arthritis model assessed as reduction in bone degradation at 0.6 to 15 mg/kg, ig via gavage administered 10 consecutive days starting from day 20 post type-2 collagen injection by X-ray method; assay type: functional, organism-based; procedure, shortened: as §6
[10] = system: Rattus norvegicus; experiment: Antiarthritic activity in Wistar rat type-2 collagen-induced arthritis model assessed as reduction in mechanical allodynia administered as ig via gavage for 10 consecutive days starting from day 20 post type-2 collagen injection; assay type: functional
Procedure, shortened: (§9)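 Male Wistar rats (7 weeks old) immunized with chicken CII in CFA/IFA, two intradermal 0.3 mL injections 7 d apart. Oral gavage in saline for 10 consecutive days starting day 20. Evaluation at baseline, predosing, and on alternate days thereafter: arthritis score; plethysmometer volume averaged over both hind paws; von Frey threshold 1 h post-dose (max 55 g, two repeats 10 min apart). n = 10.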

[11] = system: Rattus norvegicus; experiment: as §4, with “reduction” for “change”, “arthritis index score” for “spleen weight”, “0.6” for “0.6 to 15”, “challenge and” for “challenge”; assay type: functional, organism-based
Procedure, shortened: (§10)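 Female Lewis rats (8 weeks old) given a single intradermal injection of 0.1 mL CFA (heat-killed M. tuberculosis in paraffin oil) into the right hind paw. Gavage dosing in sterile saline 1 h before induction and daily for 9 d. Arthritis index scored (the paper reports the 18 d reading). n = 10 per group; Kruskal−Wallis with Dunn's test.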

[12] = system: Rattus norvegicus; experiment: Antiarthritic activity in Wistar rat type-2 collagen-induced arthritis model assessed as reduction in cartilage space narrowing at 0.6 to 15 mg/kg, ig via gavage administered 10 consecutive days starting from day 20 post type-2 collagen injection by X-ray method; assay type: functional, organism-based; procedure, shortened: as §6
[13] = system: Rattus norvegicus; experiment: Antiarthritic activity in Lewis rat Freund's adjuvant-induced arthritis model assessed as reduction in arthritis index score at 3 mg/kg, ig administered through gavage pretreated for 1 hr followed by adjuvant challenge subsequent treatment for 9 days measured alternate days up to 24 days post dose; assay type: functional, organism-based; procedure, shortened: as §10
[14] = system: Rattus norvegicus; experiment: Antiarthritic activity in Wistar rat type-2 collagen-induced arthritis model assessed as reduction in arthritis index score administered as ig via gavage for 10 consecutive days starting from day 20 post type-2 collagen injection; assay type: functional; procedure, shortened: as §9
[15] = system: Rattus norvegicus; experiment: (§11) Antiarthritic activity in Wistar rat type-2 collagen-induced arthritis model assessed as reduction in bone degeneration at 15 mg/kg, ig via gavage administered 10 consecutive days starting from day 20 post type-2 collagen injection by hematoxylin and eosin staining based light microscopy; assay type: functional, organism-based; procedure, shortened: as §6
[16] = system: Rattus norvegicus; experiment: as §11, with “cartilage” for “bone”, “degeneration in joints” for “degeneration”; assay type: functional, organism-based; procedure, shortened: as §6
[17] = system: Rattus norvegicus; experiment: as §7, with “in” for “in ig dosed”, “contralateral” for “ipsilateral”, “paw at 0.6 to 15 mg/kg, ig” for “paw”; assay type: functional, organism-based; procedure, shortened: as §8
[18] = system: Rattus norvegicus; experiment: Antiarthritic activity in Wistar rat type-2 collagen-induced arthritis model assessed as reduction in TNF-alpha mRNA expression at 15 mg/kg, ig via gavage administered 10 consecutive days starting from day 20 post type-2 collagen injection by qPCR analysis; assay type: functional, organism-based; procedure, shortened: as §2
[19] = system: Rattus norvegicus; experiment: Antiarthritic activity in Wistar rat type-2 collagen-induced arthritis model assessed as reduction in joint tissue IL-1beta level at 15 mg/kg, ig via gavage administered 10 consecutive days starting from day 20 post type-2 collagen injection by ELISA method; assay type: functional, organism-based; procedure, shortened: as §1
[20] = system: Rattus norvegicus; experiment: Antiarthritic activity in Lewis rat Freund's adjuvant-induced arthritis model assessed as change in liver weight at 0.6 to 15 mg/kg, ig administered through gavage pretreated for 1 hr followed by adjuvant challenge subsequent treatment for 9 days measured alternate days up to 24 days post dose; assay type: functional, organism-based; procedure, shortened: as §5
[21] = system: Rattus norvegicus; experiment: Antiarthritic activity in Wistar rat type-2 collagen-induced arthritis model assessed as reduction in serum anti-type-2 collagen IgG level at 15 mg/kg, ig via gavage administered 10 consecutive days starting from day 20 post type-2 collagen injection by ELISA method; assay type: functional, organism-based; procedure, shortened: as §3
[22] = Toxicity in ig dosed Wistar rat measured 30 mins after administration via gavage at 4 h intervals during first 24 hrs and twice a day thereafter over the next 13 days; assay type: organism-based; settings: in vivo, po
Procedure, shortened: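 OECD 425 up-and-down procedure in ten 7-week-old male Wistar rats, fasted overnight. Single gavage dose at 10 mL/kg, starting at 300 mg/kg with a progression factor of 1/0.75. Survival checked at 30 min, every 4 h for 24 h, then twice daily for 13 d. LD50 reported with a 95% confidence interval.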

[23] = system: Rattus norvegicus; experiment: Antiarthritic activity in Wistar rat type-2 collagen-induced arthritis model assessed as reduction in serum TNF-alpha level at 15 mg/kg, ig via gavage administered 10 consecutive days starting from day 20 post type-2 collagen injection by ELISA method; assay type: functional, organism-based; procedure, shortened: as §1
[24] = system: Rattus norvegicus; experiment: Antiarthritic activity in Wistar rat type-2 collagen-induced arthritis model assessed as reduction in serum anti-type-2 collagen IgG level at 3 mg/kg, ig via gavage administered 10 consecutive days starting from day 20 post type-2 collagen injection by ELISA method; assay type: functional, organism-based; procedure, shortened: as §3
[25] = system: Rattus norvegicus; experiment: Antiarthritic activity in Lewis rat Freund's adjuvant-induced arthritis model assessed as reduction in arthritis index score at 15 mg/kg, ig administered through gavage pretreated for 1 hr followed by adjuvant challenge subsequent treatment for 9 days measured alternate days up to 24 days post dose; assay type: functional, organism-based; procedure, shortened: as §10

What does the source list for `C=C[C@@]12CN(C)[C@H]3C[C@]14C(=Nc1ccccc14)[C@H]1C[C@@H]2[C@@H]3CO1`?
Activity [1]: Active; Activity [2]: Active; Activity [3]: inactive; Activity [4]: inactive; Activity [5]: Active; Activity [6]: Dose-dependent effect; Activity [7]: Active; Activity [8]: Active; Activity [9]: Active; Activity [10]: Dose-dependent effect; Activity [11]: Active; Activity [12]: Active; Activity [13]: Active; Activity [14]: Dose-dependent effect; Activity [15]: Active; Activity [16]: Active; Activity [17]: inactive; Activity [18]: Active; Activity [19]: Active; Activity [20]: Active; Activity [21]: Active; LD50 at 14 days [22]: 300 mg/kg; Activity [23]: Active; Activity [24]: Active; Activity [25]: Active

Source: ChEMBL document CHEMBL4041468, “Effects of Koumine on Adjuvant- and Collagen-Induced Arthritis in Rats” (J Nat Prod, 2016)
